The source made the active and inactive calls. The rule behind the calls is not given here. Non-standard residues stand in square brackets, D forms with d. Residues, ends and D or L forms follow the SMILES beside them. *: point of attachment. Phenylacetyl(4-F) = O=C(Cc1ccc(F)cc1)*; NBn2 = c1ccc(CN(Cc2ccccc2)*)cc1; Cha = N[C@@H](CC1CCCCC1)C(=O)O; X3 = C1CCN(N(N2CCCCC2)*)CC1; 2Furoyl = O=C(c1ccco1)*; Abu = CC[C@H](N)C(=O)O; Cbz = O=C(OCc1ccccc1)*; NHBn = c1ccc(CN*)cc1; Piv = CC(C)(C)C(=O)*; Bz = O=C(c1ccccc1)*
Each compound was assayed against T1, Pyroglutamylated RF-amide peptide receptor (Homo sapiens) (UniProt Q96P65) (assay: Agonist activity at DYKDDDDK-flagged human GPR103 receptor expressed in CHO-K1 cells co-expressing G-protein alpha16 assessed as stimulation of calcium mobilization at 10' -12 to 10^-5 M after 2 mins by fluorometric analysis).
T1 sequence (whole entry): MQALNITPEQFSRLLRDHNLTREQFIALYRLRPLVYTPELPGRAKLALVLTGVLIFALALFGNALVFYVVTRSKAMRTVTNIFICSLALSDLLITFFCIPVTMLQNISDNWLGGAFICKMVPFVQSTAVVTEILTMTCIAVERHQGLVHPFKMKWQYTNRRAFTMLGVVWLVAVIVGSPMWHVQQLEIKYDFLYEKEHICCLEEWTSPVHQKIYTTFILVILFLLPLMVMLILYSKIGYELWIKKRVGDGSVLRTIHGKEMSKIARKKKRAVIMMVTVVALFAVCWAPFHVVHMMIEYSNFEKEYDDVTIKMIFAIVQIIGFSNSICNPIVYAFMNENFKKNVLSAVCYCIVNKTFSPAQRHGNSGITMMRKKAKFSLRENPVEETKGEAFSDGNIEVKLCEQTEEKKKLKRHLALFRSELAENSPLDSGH
Assay type: functional, cell-based
Procedure, shortened: (§1)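 CHO-K1 cells stably expressing Gα16 and C-terminally flag-tagged human GPR103 (Geneticin-selected), plated at 40 000 cells/well 24 h before assay. Loaded with 2 μM Fluo-4AM for 1 h, washed, then 30 min in HBSS with 2.5 mM probenecid and 5 mM HEPES. Peptides added at 10^-12 to 10^-5 M final and fluorescence read for 2 min. Triplicates; EC50 from sigmoidal variable-slope fit, at least three experiments.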

Compound	Activity
N=C(N)NCCC[C@H](NC(=O)[C@H](Cc1ccccc1)NC(=O)[C@H](CO)NC(=O)[C@H](Cc1ccccc1)NC(=O)CNC(=O)CN)C(=O)N[C@@H](Cc1ccccc1)C(=O)NCc1ccccc1 (H-GGFSFRF-NHBn)	inactive
N=C(N)NCCC[C@H](NC(=O)[C@H](Cc1ccccc1)NC(=O)[C@H](CO)NC(=O)[C@@H](N)Cc1ccccc1)C(=O)N[C@@H](Cc1ccccc1)C(N)=O (H-FSFRF-NH2)	inactive
N=C(N)NCCC[C@H](NC(=O)[C@H](Cc1ccccc1)NC(=O)[C@H](CO)NC(=O)[C@H](Cc1ccccc1)NC(=O)CNC(=O)CN)C(=O)N[C@@H](Cc1ccccc1)C(=O)N(Cc1ccccc1)Cc1ccccc1 (H-GGFSFRF-NBn2)	inactive

Second part, the compound after the results:

Activity	Compound
inactive	C[C@H](NC(=O)[C@H](CO)NC(=O)[C@H](Cc1ccccc1)NC(=O)CNC(=O)CN)C(=O)N[C@@H](CCCNC(=N)N)C(=O)N[C@@H](Cc1ccccc1)C(N)=O (H-GGFSARF-NH2)
inactive	CC(C)C[C@H](NC(=O)[C@@H]1CCCN1)C(=O)NCC(=O)N[C@@H](CC(N)=O)C(=O)N[C@@H](CC(C)C)C(=O)N[C@@H](C)C(=O)N[C@@H](CCC(=O)O)C(=O)N[C@@H](CCC(=O)O)C(=O)N[C@@H](CC(C)C)C(=O)N[C@@H](CC(N)=O)C(=O)NCC(=O)N[C@@H](Cc1ccc(O)cc1)C(=O)N[C@@H](CO)C(=O)N[C@@H](CCCNC(=N)N)C(N)=O (H-PLGNLAEELNGYSR-NH2)
inactive	CC(C)C[C@H](NC(=O)[C@H](CCC(=O)O)NC(=O)[C@H](CCC(=O)O)NC(=O)[C@H](C)NC(=O)[C@@H](N)CC(C)C)C(=O)N[C@@H](CC(N)=O)C(=O)NCC(=O)N[C@@H](Cc1ccc(O)cc1)C(=O)N[C@@H](CO)C(N)=O (H-LAEELNGYS-NH2)
inactive	N=C(N)NCCC[C@H](NC(=O)[C@H](Cc1ccccc1)NC(=O)[C@H](CO)NC(=O)[C@@H](Cc1ccccc1)NC(=O)CNC(=O)CN)C(=O)N[C@@H](Cc1ccccc1)C(N)=O

What follows are compounds tested against T1, Pyroglutamylated RF-amide peptide receptor (Homo sapiens) (assay: Antagonist activity at DYKDDDDK-flagged human GPR103 receptor expressed in CHO-K1 cells co-expressing G-protein alpha16 assessed as inhibition of 26RFa-induced calcium mobilization after 2 mins by fluorometric analysis).
Assay type: functional, cell-based
Procedure, shortened: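 Same Gα16/flag-hGPR103 CHO-K1 cells, Fluo-4AM loading and HBSS/probenecid/HEPES buffer. Triplicates; IC50 reported as mean ± SEM of at least three experiments.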

Compound	inhibition
C[C@H](NC(=O)[C@H](CO)NC(=O)[C@H](Cc1ccccc1)NC(=O)CNC(=O)CN)C(=O)N[C@@H](CCCNC(=N)N)C(=O)N[C@@H](Cc1ccccc1)C(N)=O (H-GGFSARF-NH2)	inactive
CC(C)C[C@H](NC(=O)[C@@H]1CCCN1)C(=O)NCC(=O)N[C@@H](CC(N)=O)C(=O)N[C@@H](CC(C)C)C(=O)N[C@@H](C)C(=O)N[C@@H](CCC(=O)O)C(=O)N[C@@H](CCC(=O)O)C(=O)N[C@@H](CC(C)C)C(=O)N[C@@H](CC(N)=O)C(=O)NCC(=O)N[C@@H](Cc1ccc(O)cc1)C(=O)N[C@@H](CO)C(=O)N[C@@H](CCCNC(=N)N)C(N)=O (H-PLGNLAEELNGYSR-NH2)	inactive
N=C(N)NCCC[C@H](NC(=O)[C@H](Cc1ccccc1)NC(=O)[C@H](CO)NC(=O)[C@H](Cc1ccccc1)NC(=O)CNC(=O)CN)C(=O)N[C@@H](Cc1ccccc1)C(=O)NCc1ccccc1 (H-GGFSFRF-NHBn)	inactive
CC(C)C[C@H](NC(=O)[C@H](CCC(=O)O)NC(=O)[C@H](CCC(=O)O)NC(=O)[C@H](C)NC(=O)[C@@H](N)CC(C)C)C(=O)N[C@@H](CC(N)=O)C(=O)NCC(=O)N[C@@H](Cc1ccc(O)cc1)C(=O)N[C@@H](CO)C(N)=O (H-LAEELNGYS-NH2)	inactive
N=C(N)NCCC[C@H](NC(=O)[C@H](Cc1ccccc1)NC(=O)[C@H](CO)NC(=O)[C@@H](Cc1ccccc1)NC(=O)CNC(=O)CN)C(=O)N[C@@H](Cc1ccccc1)C(N)=O	inactive

The compounds below were run against T2, Pyroglutamylated RF-amide peptide receptor (Homo sapiens, UniProt Q96P65) (assay: Agonist activity at DYKDDDDK-flagged human GPR103 receptor expressed in CHO-K1 cells co-expressing G-protein alpha16 assessed as stimulation of calcium mobilization after 2 mins by fluorometric analysis).
T2 sequence (Q96P65 whole entry): T1 sequence (whole entry)
Assay type: functional, cell-based
Procedure, shortened: as §1

Compound	EC50
NC(=O)[C@H](Cc1ccccc1)NC(=O)[C@H](CCCN=C(N)N)NC(=O)[C@H](Cc1ccccc1)NC(=O)[C@H](CO)NC(=O)[C@H](Cc1ccccc1)NC(=O)CNC(=O)CNC(=O)Cc1ccc(F)cc1 ({Phenylacetyl(4-F)}-GGFSFRF-NH2)	830 nM
N=C(N)NCCC[C@H](NC(=O)[C@H](Cc1ccccc1)NC(=O)[C@H](CC1CCCCC1)NC(=O)[C@H](Cc1ccccc1)NC(=O)CNC(=O)CN)C(=O)N[C@@H](Cc1ccccc1)C(N)=O (H-GGF[Cha]FRF-NH2)	1100 nM
CC(C)C[C@H](NC(=O)[C@H](CCC(=O)O)NC(=O)[C@H](CCC(=O)O)NC(=O)[C@H](C)NC(=O)[C@H](CC(C)C)NC(=O)[C@@H](NC(=O)CNC(=O)[C@H](CC(C)C)NC(=O)[C@@H]1CCCN1C(=O)CNC(=O)[C@H](CO)NC(=O)[C@H](C)N)[C@@H](C)O)C(=O)N[C@@H](CO)C(=O)N[C@@H](CO)C(=O)N[C@@H](Cc1ccc(O)cc1)C(=O)N[C@@H](CO)C(=O)N[C@@H](CCCNC(=N)N)C(=O)N[C@@H](CCCNC(=N)N)C(=O)N[C@@H](CCCCN)C(=O)NCC(=O)NCC(=O)N[C@@H](Cc1ccccc1)C(=O)N[C@@H](CO)C(=O)N[C@@H](Cc1ccccc1)C(=O)N[C@@H](CCCNC(=N)N)C(=O)N[C@@H](Cc1ccccc1)C(N)=O (H-ASGPLGTLAEELSSYSRRKGGFSFRF-NH2)	4.9 nM
CC(C)C[C@H](NC(=O)[C@H](CC(N)=O)NC(=O)CNC(=O)[C@H](CC(C)C)NC(=O)[C@@H]1CCCN1C(=O)CNC(=O)[C@H](CO)NC(=O)[C@@H](N)[C@@H](C)O)C(=O)N[C@@H](C)C(=O)N[C@@H](CCC(=O)O)C(=O)N[C@@H](CCC(=O)O)C(=O)N[C@@H](CC(C)C)C(=O)N[C@@H](CC(N)=O)C(=O)NCC(=O)N[C@@H](Cc1ccc(O)cc1)C(=O)N[C@@H](CO)C(=O)N[C@@H](CCCNC(=N)N)C(=O)N[C@@H](CCCCN)C(=O)N[C@@H](CCCCN)C(=O)NCC(=O)NCC(=O)N[C@@H](Cc1ccccc1)C(=O)N[C@@H](CO)C(=O)N[C@@H](Cc1ccccc1)C(=O)N[C@@H](CCCNC(=N)N)C(=O)NCc1ccccc1 (H-TSGPLGNLAEELNGYSRKKGGFSFR-NHBn)	67 nM
CC[C@H](NC(=O)[C@H](Cc1ccccc1)NC(=O)CNC(=O)CN)C(=O)N[C@@H](Cc1ccccc1)C(=O)N[C@@H](CCCNC(=N)N)C(=O)N[C@@H](Cc1ccccc1)C(N)=O (H-GGF[Abu]FRF-NH2)	355 nM
NC(=O)[C@H](Cc1ccccc1)NC(=O)[C@H](CCCN=C(N)N)NC(=O)[C@H](Cc1ccccc1)NC(=O)[C@H](CO)NC(=O)[C@H](Cc1ccccc1)NC(=O)CNC(=O)CNC(=O)OCc1ccccc1 (Cbz-GGFSFRF-NH2)	826 nM
CC(C)[C@H](NC(=O)[C@H](Cc1ccccc1)NC(=O)CNC(=O)CN)C(=O)N[C@@H](Cc1ccccc1)C(=O)N[C@@H](CCCN=C(N)N)C(=O)N[C@@H](Cc1ccccc1)C(N)=O (H-GGFVFRF-NH2)	1630 nM
NC(=O)[C@H](Cc1ccccc1)NC(=O)[C@H](CCCN=C(N)N)NC(=O)[C@H](Cc1ccccc1)NC(=O)[C@H](CO)NC(=O)[C@H](Cc1ccccc1)NC(=O)CNC(=O)CNC(=O)c1ccco1 (2Furoyl-GGFSFRF-NH2)	695 nM
CC[C@@H](C)[C@H](NC(=O)[C@H](Cc1ccccc1)NC(=O)CNC(=O)CN)C(=O)N[C@@H](Cc1ccccc1)C(=O)N[C@@H](CCCN=C(N)N)C(=O)N[C@@H](Cc1ccccc1)C(N)=O	817 nM
CC(C)C[C@H](NC(=O)[C@H](CC(N)=O)NC(=O)CNC(=O)[C@H](CC(C)C)NC(=O)[C@@H]1CCCN1C(=O)CNC(=O)[C@H](CO)NC(=O)[C@@H](N)[C@@H](C)O)C(=O)N[C@@H](C)C(=O)N[C@@H](CCC(=O)O)C(=O)N[C@@H](CCC(=O)O)C(=O)N[C@@H](CC(C)C)C(=O)N[C@@H](CC(N)=O)C(=O)NCC(=O)N[C@@H](Cc1ccc(O)cc1)C(=O)N[C@@H](CO)C(=O)N[C@@H](CCCNC(=N)N)C(=O)N[C@@H](CCCCN)C(=O)N[C@@H](CCCCN)C(=O)NCC(=O)NCC(=O)N[C@@H](Cc1ccccc1)C(=O)N[C@@H](CO)C(=O)N[C@@H](Cc1ccccc1)C(=O)N[C@@H](CCCNC(=N)N)C(=O)N[C@@H](Cc1ccccc1)C(=O)N(Cc1ccccc1)Cc1ccccc1 (H-TSGPLGNLAEELNGYSRKKGGFSFRF-NBn2)	166 nM
N=C(N)NCCC[C@H](NC(=O)[C@H](Cc1ccccc1)NC(=O)[C@H](CO)NC(=O)[C@H](Cc1ccccc1)NC(=O)CNC(=O)CNC(=O)c1ccccc1)C(=O)N[C@@H](Cc1ccccc1)C(N)=O (Bz-GGFSFRF-NH2)	722 nM
NCC(=O)NCC(=O)N[C@@H](Cc1ccccc1)C(=O)N[C@@H](CO)C(=O)N[C@@H](Cc1ccccc1)C(=O)N[C@@H](CCCN=C(N)N)C(=O)N[C@@H](Cc1ccccc1)C(=O)N(N1CCCCC1)N1CCCCC1 (H-GGFSFRF-X3)	1200 nM

The remaining lines, values ahead:

EC50	Compound
1710 nM	NCCCC[C@H](N)C(=O)NCC(=O)NCC(=O)N[C@@H](Cc1ccccc1)C(=O)N[C@@H](CO)C(=O)N[C@@H](Cc1ccccc1)C(=O)N[C@@H](CCCN=C(N)N)C(=O)N[C@@H](Cc1ccccc1)C(N)=O (H-KGGFSFRF-NH2)
3350 nM	C[C@H](N)C(=O)NCC(=O)N[C@@H](Cc1ccccc1)C(=O)N[C@@H](CO)C(=O)N[C@@H](Cc1ccccc1)C(=O)N[C@@H](CCCNC(=N)N)C(=O)N[C@@H](Cc1ccccc1)C(N)=O (H-AGFSFRF-NH2)
2980 nM	C[C@H](NC(=O)CN)C(=O)N[C@@H](Cc1ccccc1)C(=O)N[C@@H](CO)C(=O)N[C@@H](Cc1ccccc1)C(=O)N[C@@H](CCCN=C(N)N)C(=O)N[C@@H](Cc1ccccc1)C(N)=O (H-GAFSFRF-NH2)
2540 nM	CC(C)(C)C(=O)NCC(=O)NCC(=O)N[C@@H](Cc1ccccc1)C(=O)N[C@@H](CO)C(=O)N[C@@H](Cc1ccccc1)C(=O)N[C@@H](CCCN=C(N)N)C(=O)N[C@@H](Cc1ccccc1)C(N)=O (Piv-GGFSFRF-NH2)
1440 nM	CC(=O)NCC(=O)NCC(=O)N[C@@H](Cc1ccccc1)C(=O)N[C@@H](CO)C(=O)N[C@@H](Cc1ccccc1)C(=O)N[C@@H](CCCNC(=N)N)C(=O)N[C@@H](Cc1ccccc1)C(N)=O (Ac-GGFSFRF-NH2)
95.3 nM	NCCCC[C@H](NC(=O)[C@H](CCCCN)NC(=O)[C@H](CCCN=C(N)N)NC(=O)[C@H](CO)NC(=O)[C@H](Cc1ccc(O)cc1)NC(=O)CNC(=O)[C@@H](N)CC(N)=O)C(=O)NCC(=O)NCC(=O)N[C@@H](Cc1ccccc1)C(=O)N[C@@H](CO)C(=O)N[C@@H](Cc1ccccc1)C(=O)N[C@@H](CCCN=C(N)N)C(=O)N[C@@H](Cc1ccccc1)C(N)=O (H-NGYSRKKGGFSFRF-NH2)

— ChEMBL document CHEMBL1800022, “Structure-activity relationships of a series of analogues of the RFamide-related peptide 26RFa” (J Med Chem, 2011)
